Active and inactive are the calls of the source.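 The calls were made as follows, unless noted: active = viability loss from added drug above about 55%, and viability with drug at most 40%, in both replicates (limit read from the data, passing the limit was not always enough); inconclusive = both conditions met in only one replicate; inactive = neither replicate meets both conditions.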
Key:
[1] = reducers of endogenous Her2 protein level, primary screen, SKBR3 breast tumor cells, AlphaScreen, ATP viability (AID 461;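 active = Her2 level under about 52% in both replicate screens, with viability over 70% of control, limit read from the data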;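 as to Her2 level: lower value means less Her2 protein in the cells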;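 as to viability: percent of carrier control wells set as 100% viability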); conditions: 18-24 h, measured here: SKBR3 viability, ATP luminescence, at 10 µM
[2] = target: Receptor tyrosine-protein kinase erbB-2 (Homo sapiens) (UniProt P04626); test: as above; conditions: 18-24 h, at 10 µM, stronger effect = lower value
[3] = SK-BR-3 cell growth inhibitors, pilot screen, 24 h, human (AID 572;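 active = viability at or below 10% of carrier control in both of two separate runs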;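 also: compound exposure lasted between 18 and 24 h rather than exactly 24 h; 100% = carrier-treated control wells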); conditions: SK-BR-3 viability, CellTiter-Glo luminescence, at 10 µM, stronger effect = lower value
[4] = HUVEC growth inhibition – cell-based, human, primary screen (AID 575;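 active = viability at or below 30% in both replicate assays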;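 also: 100% = median of untreated cell wells with 0.1% DMSO on each plate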); conditions: HUVEC proliferation, CellTiter-Glo luminescence, 72 h; at 10 µM; stronger effect = lower value
Summary of the method: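 Test system – primary HUVEC, no more than 12 passages · Dosing – one dose, 10 µM final, 0.1% DMSO · Times – 72 h treatment at 37 °C · Measured by – ATP-based CellTiter-Glo luminescent read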

[5] = growth inhibitors of H69AR lung tumor, primary screen, human, duplicate replicates (AID 580;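 active = viability at or under a set limit in both replicates, limit being median viability minus 3 SD, cut at about 48% in these data, passing the limit was not always enough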;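 also: 100% = mean luminescence of untreated wells and 0% = no signal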); conditions: H69AR lung tumor cells viability, ATP luminescence, 72 h; at 10 µM; stronger effect = lower value
[6] = reversal of MRP1-mediated doxorubicin resistance, pilot screen, H69AR cells, doxorubicin co-treatment (AID 601); conditions: CellTiter-Glo, 72 h, at 10 µM; for differential viability (reversal): stronger effect = higher value
[7] = 384-well plate pilot, post-Golgi transport modulator project, inhibition of yeast transport mutant growth (AID 636; in the data active = inhibition above about 31%); conditions: absorbance 615 nm, about 18 h, stronger effect = higher value
[8] = growth suppression of yeast trafficking mutant, preliminary HTS, modulators of trafficking downstream of Golgi apparatus project, 1536-format plate, OD 615 nm (AID 637; in the data active = inhibition above about 30%); conditions: yeast transport mutant growth, absorbance 615 nm, 18 h; stronger effect = higher value
[9] = H69AR cells + 2 uM doxorubicin, measured here: viability with 2 uM doxorubicin, stronger effect = lower value
[10] = H69AR cells, compound alone cytotoxicity

Chain of Receptor tyrosine-protein kinase erbB-2 (Homo sapiens) (P04626 whole entry, looked up): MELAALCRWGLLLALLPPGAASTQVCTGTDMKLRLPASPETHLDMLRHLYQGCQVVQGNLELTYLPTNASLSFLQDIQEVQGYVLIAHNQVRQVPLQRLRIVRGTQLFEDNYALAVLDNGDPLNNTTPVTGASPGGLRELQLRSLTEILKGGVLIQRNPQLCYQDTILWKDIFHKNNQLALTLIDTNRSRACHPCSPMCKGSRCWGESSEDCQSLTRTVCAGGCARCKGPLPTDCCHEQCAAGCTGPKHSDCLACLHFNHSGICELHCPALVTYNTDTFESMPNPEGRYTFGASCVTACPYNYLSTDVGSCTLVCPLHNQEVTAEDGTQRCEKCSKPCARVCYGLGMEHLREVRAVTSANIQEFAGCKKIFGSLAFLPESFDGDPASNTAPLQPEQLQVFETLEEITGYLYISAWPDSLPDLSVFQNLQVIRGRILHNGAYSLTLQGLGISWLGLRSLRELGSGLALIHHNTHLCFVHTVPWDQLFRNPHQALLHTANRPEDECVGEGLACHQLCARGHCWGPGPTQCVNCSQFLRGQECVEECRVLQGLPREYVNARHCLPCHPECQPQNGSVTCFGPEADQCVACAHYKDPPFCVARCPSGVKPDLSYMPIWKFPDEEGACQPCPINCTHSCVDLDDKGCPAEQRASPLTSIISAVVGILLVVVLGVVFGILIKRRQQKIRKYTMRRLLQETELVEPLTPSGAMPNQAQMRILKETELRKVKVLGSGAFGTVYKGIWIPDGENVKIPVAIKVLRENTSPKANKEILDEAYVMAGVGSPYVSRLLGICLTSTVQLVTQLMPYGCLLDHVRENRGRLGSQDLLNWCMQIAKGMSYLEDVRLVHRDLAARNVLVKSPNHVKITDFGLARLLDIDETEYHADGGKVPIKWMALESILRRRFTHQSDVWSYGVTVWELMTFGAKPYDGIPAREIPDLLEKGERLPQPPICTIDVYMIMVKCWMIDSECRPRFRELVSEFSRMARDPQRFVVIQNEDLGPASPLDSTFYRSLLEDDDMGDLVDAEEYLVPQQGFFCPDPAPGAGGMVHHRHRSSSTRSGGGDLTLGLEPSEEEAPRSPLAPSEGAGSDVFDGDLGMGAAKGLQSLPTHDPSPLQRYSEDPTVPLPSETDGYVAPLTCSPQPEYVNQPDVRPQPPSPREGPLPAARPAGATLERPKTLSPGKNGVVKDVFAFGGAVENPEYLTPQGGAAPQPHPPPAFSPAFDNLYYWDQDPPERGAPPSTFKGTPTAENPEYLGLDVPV

## CN(CC(=O)Nc1ccc2c(c1)OCCO2)S(=O)(=O)c1ccc(Br)s1
[1]
  viability: 90.5%
[2]
  Her2 level: 94.5% (inactive)
[3]
  viability: 90.5% (inactive)
[4]
  viability: 111% (inactive)
[5]
  viability: 83.3% (inactive)
[6]; H69AR cells + 2 uM doxorubicin
  differential viability (reversal): -10.7% (inactive)
[6]; [9]
  viability: 94%
[6]; [10]
  viability: 83.3%
[7]
  inhibition: -2.63% (inactive)
[8]
  inhibition: -10.8% (inactive)

## COC(=O)[C@H](C)NC(=O)Nc1cc(OC)ccc1OC
[1]
  viability: 121%
[2]
  Her2 level: 81.5% (inactive)
[3]
  viability: 121% (inactive)
[4]
  viability: 61.1% (inactive)
[5]
  viability: 75.1% (inactive)
[6]; H69AR cells + 2 uM doxorubicin
  differential viability (reversal): 25% (inactive)
[6]; [9]
  viability: 50.1%
[6]; [10]
  viability: 75.1%
[7]
  inhibition: -2.34% (inactive)
[8]
  inhibition: -0.48% (inactive)

## Cc1ccc(S(=O)(=O)Cc2ccc(C(=O)NCCCN3CCN(C)CC3)o2)cc1
[1]
  viability: 104%
[2]
  Her2 level: 99.5% (inactive)
[3]
  viability: 104% (inactive)
[4]
  viability: 96.9% (inactive)
[5]
  viability: 103% (inactive)
[6]; H69AR cells + 2 uM doxorubicin
  differential viability (reversal): 11% (inactive)
[6]; [9]
  viability: 92.1%
[6]; [10]
  viability: 103%
[7]
  inhibition: -0.66% (inactive)
[8]
  inhibition: -5.64% (inactive)

## CCc1nnc(NC(=O)C2CCCN2S(=O)(=O)c2ccc(C)cc2)s1 (stereo not given)
[1]
  viability: 91.5%
[2]
  Her2 level: 89.5% (inactive)
[3]
  viability: 91.5% (inactive)
[4]
  viability: 117% (inactive)
[5]
  viability: 117% (inactive)
[6]; H69AR cells + 2 uM doxorubicin
  differential viability (reversal): 5.4% (inactive)
[6]; [9]
  viability: 112%
[6]; [10]
  viability: 117%
[7]
  inhibition: -6.35% (inactive)
[8]
  inhibition: 6.07% (inactive)

## CC1(C)CC(=O)C=C(Nc2ccc(F)cc2)C1
[1]
  viability: 102%
[2]
  Her2 level: 95% (inactive)
[3]
  viability: 102% (inactive)
[4]
  viability: 90.5% (inactive)
[5]
  viability: 96.5% (inactive)
[6]; H69AR cells + 2 uM doxorubicin
  differential viability (reversal): 6.35% (inactive)
[6]; [9]
  viability: 90.1%
[6]; [10]
  viability: 96.5%
[7]
  inhibition: -0.39% (inactive)
[8]
  inhibition: -3.64% (inactive)

## Cc1ccc(S(=O)(=O)Nc2nc3ccccc3nc2NCc2ccco2)cc1
[1]
  viability: 114%
[2]
  Her2 level: 93.5% (inactive)
[3]
  viability: 114% (inactive)
[4]
  viability: 86.7% (inactive)
[5]
  viability: 22.5% (active)
[6]; H69AR cells + 2 uM doxorubicin
  differential viability (reversal): 0.645% (inactive)
[6]; [9]
  viability: 21.9%
[6]; [10]
  viability: 22.5%
[7]
  inhibition: -5.47% (inactive)
[8]
  inhibition: -6.51% (inactive)

## CNC(=O)CC(C(=O)O)c1ccc(OC(C)C)cc1 (stereo not given)
[1]
  viability: 105%
[2]
  Her2 level: 85.5% (inactive)
[3]
  viability: 105% (inactive)
[4]
  viability: 92.3% (inactive)
[5]
  viability: 90% (inactive)
[6]; H69AR cells + 2 uM doxorubicin
  differential viability (reversal): 4.31% (inactive)
[6]; [9]
  viability: 85.7%
[6]; [10]
  viability: 90%
[7]
  inhibition: -5.07% (inactive)
[8]
  inhibition: 1.75% (inactive)

## O=c1cc(CN2CCN(c3ccc(F)cc3)CC2)nc2sccn12
[1]
  viability: 85%
[2]
  Her2 level: 118% (inactive)
[3]
  viability: 85% (inactive)
[4]
  viability: 87.9% (inactive)
[5]
  viability: 87.2% (inactive)
[6]; H69AR cells + 2 uM doxorubicin
  differential viability (reversal): -4.83% (inactive)
[6]; [9]
  viability: 92.1%
[6]; [10]
  viability: 87.2%
[7]
  inhibition: 5.45% (inactive)
[8]
  inhibition: -14.2% (inactive)

## COC(=O)C1=C(C)OC(N)=C(C#N)C1c1ccccc1 (stereo not given)
[1]
  viability: 94.5%
[2]
  Her2 level: 77% (inactive)
[3]
  viability: 94.5% (inactive)
[4]
  viability: 102% (inactive)
[5]
  viability: 94% (inactive)
[6]; H69AR cells + 2 uM doxorubicin
  differential viability (reversal): 12.1% (inactive)
[6]; [9]
  viability: 82%
[6]; [10]
  viability: 94%
[7]
  inhibition: -1.18% (inactive)
[8]
  inhibition: -9.82% (inactive)

## O=C(C1CCCN(S(=O)(=O)c2cnc[nH]2)C1)N1CC(=O)N(CCc2ccccc2)C(=O)C1 (stereo not given)
[1]
  viability: 93.5%
[2]
  Her2 level: 92% (inactive)
[3]
  viability: 93.5% (inactive)
[4]
  viability: 105% (inactive)
[5]
  viability: 95% (inactive)
[6]; H69AR cells + 2 uM doxorubicin
  differential viability (reversal): -4.7% (inactive)
[6]; [9]
  viability: 99.7%
[6]; [10]
  viability: 95%
[7]
  inhibition: -0.8% (inactive)
[8]
  inhibition: 21.6% (inactive)

## CC1(C)CC(=O)C2=C(C1)OC(N)=C(C#N)C2C1CC=CCC1 (stereo not given)
[1]
  viability: 108%
[2]
  Her2 level: 93% (inactive)
[3]
  viability: 108% (inactive)
[4]
  viability: 91.4% (inactive)
[5]
  viability: 81.6% (inactive)
[6]; H69AR cells + 2 uM doxorubicin
  differential viability (reversal): 12.5% (inactive)
[6]; [9]
  viability: 69.1%
[6]; [10]
  viability: 81.6%
[7]
  inhibition: -7.53% (inactive)
[8]
  inhibition: -2.22% (inactive)

## CC(=O)c1ccc(OC(=O)c2cccs2)cc1
[1]
  viability: 86%
[2]
  Her2 level: 94.5% (inactive)
[3]
  viability: 86% (inactive)
[4]
  viability: 94.1% (inactive)
[5]
  viability: 105% (inactive)
[6]; H69AR cells + 2 uM doxorubicin
  differential viability (reversal): -5.42% (inactive)
[6]; [9]
  viability: 110%
[6]; [10]
  viability: 105%
[7]
  inhibition: -3.11% (inactive)
[8]
  inhibition: 3.61% (inactive)

## CCc1nc(N)c(C#N)c(-c2ccncc2)c1C
[1]
  viability: 102%
[2]
  Her2 level: 95% (inactive)
[3]
  viability: 102% (inactive)
[4]
  viability: 89.2% (inactive)
[5]
  viability: 102% (inactive)
[6]; H69AR cells + 2 uM doxorubicin
  differential viability (reversal): 21.1% (inactive)
[6]; [9]
  viability: 80.6%
[6]; [10]
  viability: 102%
[7]
  inhibition: -4.27% (inactive)
[8]
  inhibition: -0.82% (inactive)

## Cc1noc(C)c1CSc1nnc(-c2ccncc2)n1-c1cccc(Cl)c1C
[1]
  viability: 81.5%
[2]
  Her2 level: 93.5% (inactive)
[3]
  viability: 81.5% (inactive)
[4]
  viability: 81% (inactive)
[5]
  viability: 88.4% (inactive)
[6]; H69AR cells + 2 uM doxorubicin
  differential viability (reversal): 2.37% (inactive)
[6]; [9]
  viability: 86%
[6]; [10]
  viability: 88.4%
[7]
  inhibition: -3.42% (inactive)
[8]
  inhibition: -8.25% (inactive)
